Experimental data of several laboratories.
Compare with care: the assays were run in different laboratories.
Target: Mitogen-activated protein kinase kinase kinase 7 (MAP3K7, Homo sapiens, UniProt O43318)

SMILES	read-out	mode	method	tested at	endpoint	value
CNC(=O)c1cc(Oc2ccc(NC(=O)Nc3ccc(Cl)c(C(F)(F)F)c3)cc2)ccn1	cell-free assay			0.5 µM	remaining signal	101%
Cc1cc(-n2nc(Cc3cc(F)cc(C(F)(F)F)c3)nc2C)ccc1C(N)=O	cell-free assay		competition with immobilised ligand	1 µM	remaining binding	100%
Cc1ccc(Nc2nccc(N(C)c3ccc4c(C)n(C)nc4c3)n2)cc1S(N)(=O)=O	enzyme activity	inhibitor		0.3 µM	inhibition	-8%
CO[C@@H](C)c1c(Nc2ccc([C@H](N(C)C(=O)C3CCS(=O)(=O)CC3)C(F)(F)F)cc2)cnc2cc(Cl)nn12	cell-free assay		competition with immobilised ligand	1 µM	remaining binding	89%
Cc1ccc(C(=O)NCc2ccsc2)cc1C#Cc1cn(C(C)C)c2ncnc(N)c12	enzyme activity	inhibitor		1 µM	activity vs control	112%
FC(F)(F)Oc1cccc(-c2cnc3ccc(-c4ccncc4)nn23)c1	enzyme activity	inhibitor	radiometric	5 µM	activity vs control	58%
O=C(Nc1cnn(-c2csc(C(=O)NC3COC3)c2)c1)Nc1ccccc1Cl	enzyme activity	inhibitor		5 µM	remaining activity	98%
FC(F)c1nc2ccccc2n1-c1nc(N2CCOCC2)nc(N2CCOCC2)n1	enzyme activity	inhibitor		10 µM	remaining activity	97%
c1ccc(CNc2nc(N3CCOc4ccccc43)nc3c2CCCC3)cc1	target engagement in cells	inhibitor	chemoproteomics	20 mM	inhibition	-10.3%
COc1cc(/C=C/C(=O)CC(=O)/C=C/c2ccc(O)c(OC)c2)ccc1O	enzyme activity	inhibitor		1 µM	activity vs control	102%
CCCOc1ccc([C@H]2[C@H](C(=O)O)[C@@H](c3ccc4c(c3)OCO4)CN2CC(=O)Nc2c(CC)cccc2CC)cc1	cell-free assay		competition with immobilised ligand	1 µM	remaining binding	100%
CN1CC(Oc2cnc(C#N)cc2-c2ccn3nc(NC(=O)C4CC4)cc3c2)C1	enzyme activity	inhibitor		1 µM	inhibition	8%
Cc1cc(C)c(-n2ccn3nc(-c4cccnc4)cc23)cc1NC(=O)c1cc(C#N)cc(S(F)(F)(F)(F)F)c1	cell-free assay		competition with immobilised ligand	0.1 µM	remaining binding	66.2%
COc1cc(Nc2cnc(C#N)c(O[C@H](C)CN(C)C)n2)ncc1-c1cnn(C)c1	enzyme activity	inhibitor	radiometric	1 µM	remaining activity	97%
CS(=O)(=O)N1CCCC(NC(=O)[C@H](CCC2CCCCC2)NC(=O)c2ccc(CNc3ncnc4c3nnn4-c3ccccc3)cc2)C1 (stereo partly drawn)	cell-free assay		competition with immobilised ligand	0.1 µM	remaining binding	100%
O=C1NC(=O)c2cc(Nc3ccc(F)cc3)c(Nc3ccc(F)cc3)cc21	cell-free assay			0.5 µM	remaining signal	98.8%
Cc1nccc(COC(=O)N2C[C@@H]3[C@@H](CNC(=O)c4ccc5[nH]nnc5c4)[C@@H]3C2)n1	cell-free assay		competition with immobilised ligand	1 µM	remaining binding	75%
C=CC(=O)Nc1cc(Nc2nccc(Nc3cc(Cl)c(F)cc3C(C)(C)O)n2)c(OC)cc1N1CC[C@@H](N(C)C)C1	enzyme activity	inhibitor		1 µM	inhibition	21%
